From ChEMBL document CHEMBL4270565, “Design, synthesis and antimicrobial evaluation of propylene-tethered ciprofloxacin-isatin hybrids” (Eur J Med Chem, 2018)
Converted amounts (≈) assume the structure as drawn.

Legend:
[1] = system: Staphylococcus epidermidis; assay: Antibacterial activity against methicillin-sensitive Staphylococcus epidermidis ATCC 12228 after 18 to 24 hrs by two-fold serial dilution method; assay type: functional
Summary of the method: (§1)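 Agar two-fold dilution MIC. Compounds were dissolved in 0.1 N NaOH and water, then serially diluted in melted Mueller-Hinton agar, with top concentrations starting at 128. Plates were inoculated at about 10 cfu and incubated at 35 °C for 18–24 h. MIC was taken as the lowest concentration giving 90% inhibition of growth.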

Citrobacter freundii = assay: Antibacterial activity against extended-spectrum beta-lactamase harboring Citrobacter freundii ATCC 43864 after 18 to 24 hrs by two-fold serial dilution method; assay type: functional
Summary of the method: (§2)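 Agar two-fold serial dilution in Mueller-Hinton agar. Strains came from the Chinese Center for Disease Control and Prevention. Compounds were dissolved in 0.1 N NaOH and water, then diluted in melted agar to final levels stepping down from 128. Plates were inoculated with bacterial cfu and incubated at 35 C for 18–24 h. MIC is the lowest concentration giving 90% growth inhibition.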

Serratia marcescens = assay: Antibacterial activity against Serratia marcescens ATCC 21074 after 18 to 24 hrs by two-fold serial dilution method; assay type: functional; summary of the method: as §1
[2] = AUC (0 to infinity) in ICR mouse at 50 mg/kg, po administered as single dose by HPLC analysis; assay type: ADME, organism-based; set-up: dose 50 mg/kg, route oral, time infinity; conditions: in vivo
Summary of the method: (§3)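 Mice (3 per group), fasted overnight, given a single oral dose of 50 mg/kg as a suspension in 0.5% CMC. Jugular vein blood taken at 0.25, 0.5, 1, 2, 4, 6, 8 and 24 h. Serum proteins precipitated with acetonitrile and centrifuged; the dried supernatant was redissolved in acetonitrile for HPLC. PK parameters were derived directly from the concentration–time data.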

Klebsiella pneumoniae [3] = assay: Antibacterial activity against extended-spectrum beta-lactamase harboring Klebsiella pneumoniae ATCC 700603 after 18 to 24 hrs by two-fold serial dilution method; assay type: functional; summary of the method: as §2
Klebsiella pneumoniae [4] = assay: Antibacterial activity against extended-spectrum beta-lactamase deficient Klebsiella pneumoniae 15-2 after 18 to 24 hrs by two-fold serial dilution method; assay type: functional; summary of the method: as §1
Proteus vulgaris = assay: Antibacterial activity against Proteus vulgaris ATCC 29905 after 18 to 24 hrs by two-fold serial dilution method; assay type: functional; summary of the method: as §1
Enterococcus faecalis [5] = assay: Antibacterial activity against Enterococcus faecalis ATCC 29212 after 18 to 24 hrs by two-fold serial dilution method; assay type: functional; summary of the method: as §1
Enterococcus faecium [6] = assay: Antibacterial activity against Enterococcus faecium ATCC 700221 after 18 to 24 hrs by two-fold serial dilution method; assay type: functional; summary of the method: as §1
Klebsiella aerogenes = assay: Antibacterial activity against Enterobacter aerogenes ATCC 13048 after 18 to 24 hrs by two-fold serial dilution method; assay type: functional; summary of the method: as §1
[7] = system: Mycobacterium tuberculosis; assay: Antimycobacterial activity against Mycobacterium tuberculosis H37Rv after 7 days; assay type: functional; conditions: 168 h
Summary of the method: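 Rapid direct susceptibility test in 48-well plates. Two-fold dilutions of compound from DMSO stocks were mixed with an equal volume of bacterial suspension. Medium-only wells served as growth controls and water-only wells as no-growth controls. Plates were sealed and held at 37 C in a humid box, and controls were checked at 3 days. MIC (90% growth inhibition) was read visually by high-magnification observation of the cells and re-read at 7 days.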

Escherichia coli [8] = assay: Antibacterial activity against extended-spectrum beta-lactamase deficient Escherichia coli ATCC 25922 after 18 to 24 hrs by two-fold serial dilution method; assay type: functional; summary of the method: as §1
Enterococcus faecium [9] = assay: Antibacterial activity against Enterococcus faecium 13-7 after 18 to 24 hrs by two-fold serial dilution method; assay type: functional; summary of the method: as §1
[10] = Tmax in ICR mouse at 50 mg/kg, po administered as single dose by HPLC analysis; assay type: ADME, organism-based; conditions: in vivo; summary of the method: as §3
Escherichia coli [11] = assay: Antibacterial activity against extended-spectrum beta-lactamase harboring Escherichia coli ATCC 35218 after 18 to 24 hrs by two-fold serial dilution method; assay type: functional; summary of the method: as §2
[12] = system: Staphylococcus epidermidis; assay: Antibacterial activity against methicillin-resistant Staphylococcus epidermidis 13-3 after 18 to 24 hrs by two-fold serial dilution method; assay type: functional; summary of the method: as §2
[13] = Cmax in ICR mouse at 50 mg/kg, po administered as single dose by HPLC analysis; assay type: ADME, organism-based; set-up: dose 50 mg/kg, route oral; conditions: in vivo; summary of the method: as §3
Staphylococcus aureus [14] = assay: Antibacterial activity against methicillin-sensitive Staphylococcus aureus ATCC 29213 after 18 to 24 hrs by two-fold serial dilution method; assay type: functional; summary of the method: as §2
Pseudomonas aeruginosa = assay: Antibacterial activity against Pseudomonas aeruginosa ATCC 27853 after 18 to 24 hrs by two-fold serial dilution method; assay type: functional; summary of the method: as §1
Staphylococcus aureus [15] = assay: Antibacterial activity against methicillin-resistant Staphylococcus aureus ATCC 33591 after 18 to 24 hrs by two-fold serial dilution method; assay type: functional; summary of the method: as §2
Proteus mirabilis = assay: Antibacterial activity against Proteus mirabilis 13-1 after 18 to 24 hrs by two-fold serial dilution method; assay type: functional; summary of the method: as §1
Enterococcus faecalis [16] = assay: Antibacterial activity against Enterococcus faecalis ATCC 51299 after 18 to 24 hrs by two-fold serial dilution method; assay type: functional; summary of the method: as §1
[17] = system: Stenotrophomonas maltophilia; assay: Antibacterial activity against Stenotrophomonas maltophilia ATCC 13636 after 18 to 24 hrs by two-fold serial dilution method; assay type: functional; summary of the method: as §1
[18] = system: Acinetobacter calcoaceticus; assay: Antibacterial activity against Acinetobacter calcoaceticus ATCC 19606 after 18 to 24 hrs by two-fold serial dilution method; assay type: functional; summary of the method: as §1
Morganella morganii = assay: Antibacterial activity against Morganella morganii ATCC 25830 after 18 to 24 hrs by two-fold serial dilution method; assay type: functional; summary of the method: as §1
Providencia rettgeri = assay: Antibacterial activity against Providencia rettgeri ATCC 31052 after 18 to 24 hrs by two-fold serial dilution method; assay type: functional; summary of the method: as §1
[19] = Cytotoxicity against African green monkey Vero cells assessed as reduction in cell viability after 72 hrs by MTT assay; assay type: cell-based; conditions: chlorocebus sabaeus
Summary of the method: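 VERO cells were kept in MEM with Earle's salts and 10% FBS at 37 °C, 5% CO2. They were seeded in 96-well plates and allowed to recover for 24 h. Cells were then exposed to compounds in DMSO over a series from 1000 down to 4 for 72 h. Viability was read by MTT, and CC50 was calculated by Bliss analysis.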

[20] = system: Mycobacterium tuberculosis; assay: Potency index, ratio of ciprofloxacin MIC90 to compound MIC90 for Mycobacterium tuberculosis H37Rv; assay type: functional
[21] = Half life in mouse microsomes; assay type: ADME, Microsome
[22] = system: Mycobacterium tuberculosis; assay: Potency index, ratio of rifampicin MIC90 to compound MIC90 for Mycobacterium tuberculosis H37Rv; assay type: functional
[23] = Elimination half life in ICR mouse at 50 mg/kg, po administered as single dose by HPLC analysis; assay type: ADME, organism-based; conditions: in vivo, read-out: beta t1/2 (converted)
Enterobacter cloacae = assay: Antibacterial activity against Enterobacter cloacae ATCC 43560 after 18 to 24 hrs by two-fold serial dilution method; assay type: functional

SMILES	MIC90 [1] [µg/mL]	MIC90 (Citrobacter freundii) [µg/mL]	MIC90 (Serratia marcescens) [µg/mL]	AUC(0-inf) [2] [ng·h/mL]	MIC90 (Klebsiella pneumoniae [3]) [µg/mL]	MIC90 (Klebsiella pneumoniae [4]) [µg/mL]	MIC90 (Proteus vulgaris) [µg/mL]	MIC90 (Enterococcus faecalis [5]) [µg/mL]	MIC90 (Enterococcus faecium [6]) [µg/mL]	MIC90 (Klebsiella aerogenes) [µg/mL]	MIC90 [7] [µg/mL]	MIC90 (Escherichia coli [8]) [µg/mL]	MIC90 (Enterococcus faecium [9]) [µg/mL]	Tmax [10] [h]	MIC90 (Escherichia coli [11]) [µg/mL]	MIC90 [12] [µg/mL]	Cmax [13] [ng/mL]	MIC90 (Staphylococcus aureus [14]) [µg/mL]	MIC90 (Pseudomonas aeruginosa) [µg/mL]	MIC90 (Staphylococcus aureus [15]) [µg/mL]	also measured
O=C(O)c1cn(C2CC2)c2cc(N3CCNCC3)c(F)cc2c1=O [CIPROFLOXACIN]	0.125 (≈ 0.377 µM)	≤ 0.03	0.06 (≈ 0.181 µM)	17800	0.5 (≈ 1.51 µM)	≤ 0.03	≤ 0.03	0.5 (≈ 1.51 µM)	8 (≈ 24.1 µM)	≤ 0.03	0.78 (≈ 2.35 µM)	≤ 0.03	128 (≈ 386 µM)	1.8	≤ 0.03	64 (≈ 193 µM)	3130	0.25 (≈ 0.754 µM)	0.25 (≈ 0.754 µM)	0.5 (≈ 1.51 µM)	MIC90 (Proteus mirabilis): ≤ 0.03 µg/mL; MIC90 (Enterococcus faecalis [16]): 0.5 µg/mL (≈ 1.51 µM); MIC90 [17]: 2 µg/mL (≈ 6.04 µM); MIC90 [18]: 0.5 µg/mL (≈ 1.51 µM); MIC90 (Morganella morganii): ≤ 0.03 µg/mL; MIC90 (Providencia rettgeri): ≤ 0.03 µg/mL; CC50 at 72 h [19]: 128 µg/mL (≈ 386 µM)
Cc1ccc2c(c1)C(=O)C(=O)N2CCCN1CCN(c2cc3c(cc2F)c(=O)c(C(=O)O)cn3C2CC2)CC1	0.125 (≈ 0.235 µM)	≤ 0.03	0.25 (≈ 0.469 µM)	4990	1 (≈ 1.88 µM)	0.06 (≈ 0.113 µM)	≤ 0.03	0.5 (≈ 0.939 µM)	4 (≈ 7.51 µM)	0.06 (≈ 0.113 µM)	0.1 (≈ 0.188 µM)	≤ 0.03	32 (≈ 60.1 µM)	1.3	≤ 0.03	2 (≈ 3.76 µM)	1230	0.125 (≈ 0.235 µM)	2 (≈ 3.76 µM)	0.125 (≈ 0.235 µM)	Ratio [20]: 4; half-life [21]: 0.517 h; Ratio [22]: 8; MIC90 (Proteus mirabilis): ≤ 0.03 µg/mL; MIC90 (Enterococcus faecalis [16]): 0.5 µg/mL (≈ 0.939 µM); MIC90 [17]: 0.06 µg/mL (≈ 0.113 µM); MIC90 [18]: 0.25 µg/mL (≈ 0.469 µM); MIC90 (Morganella morganii): ≤ 0.03 µg/mL; MIC90 (Providencia rettgeri): ≤ 0.03 µg/mL; CC50 at 72 h [19]: 64 µg/mL (≈ 120 µM); half-life [23]: 4.1 h; MIC90 (Enterobacter cloacae): ≤ 0.03 µg/mL
